{"source": "ChEMBL document CHEMBL4680310", "about": "“Identification of N-acyl-N-indanyl-α-phenylglycinamides as selective TRPM8 antagonists designed to mitigate the risk of adverse effects” (Bioorg Med Chem, 2021)", "key": {"[1]": {"target": "T1, Nuclear receptor subfamily 1 group I member 2 (Homo sapiens, UniProt O75469)", "T1 sequence (O75469 whole entry)": "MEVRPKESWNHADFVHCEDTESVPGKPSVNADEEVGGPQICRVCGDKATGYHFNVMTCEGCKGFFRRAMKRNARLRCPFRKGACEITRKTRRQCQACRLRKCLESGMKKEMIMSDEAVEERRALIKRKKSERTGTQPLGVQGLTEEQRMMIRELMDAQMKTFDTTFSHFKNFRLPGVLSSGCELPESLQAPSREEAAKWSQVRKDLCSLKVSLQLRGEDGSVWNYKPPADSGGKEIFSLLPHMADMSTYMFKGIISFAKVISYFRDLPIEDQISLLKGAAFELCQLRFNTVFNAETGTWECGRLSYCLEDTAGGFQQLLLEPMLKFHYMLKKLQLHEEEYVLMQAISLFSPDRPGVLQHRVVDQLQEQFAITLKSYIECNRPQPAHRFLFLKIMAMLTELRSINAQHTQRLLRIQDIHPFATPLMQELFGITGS", "assay": "Activation of human PXR ligand binding domain incubated for 1 hr by TR-FRET assay", "type": "ADME"}, "[2]": {"assay": "Toxicity in mouse assessed as convulsions at 300 mg/kg, po", "type": "organism-based", "settings": "in vivo"}, "CYP3A4": {"target": "CYP3A4 (Homo sapiens, UniProt P08684)", "sequence (P08684 whole entry)": "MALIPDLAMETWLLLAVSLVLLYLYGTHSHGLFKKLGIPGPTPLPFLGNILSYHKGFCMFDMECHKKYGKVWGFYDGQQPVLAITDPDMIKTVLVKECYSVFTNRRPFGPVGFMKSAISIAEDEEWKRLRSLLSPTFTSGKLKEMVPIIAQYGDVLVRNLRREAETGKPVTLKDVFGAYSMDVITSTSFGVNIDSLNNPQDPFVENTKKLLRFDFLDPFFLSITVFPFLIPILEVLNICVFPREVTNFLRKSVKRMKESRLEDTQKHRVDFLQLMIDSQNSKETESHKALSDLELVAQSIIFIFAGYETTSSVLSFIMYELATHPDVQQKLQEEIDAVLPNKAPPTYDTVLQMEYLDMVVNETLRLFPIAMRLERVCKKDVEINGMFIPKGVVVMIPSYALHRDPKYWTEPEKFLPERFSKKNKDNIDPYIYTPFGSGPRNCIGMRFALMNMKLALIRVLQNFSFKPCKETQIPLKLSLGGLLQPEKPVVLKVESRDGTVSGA", "assay": "Inhibition of CYP3A4 in human liver microsomes assessed as reduction in 1'-hydroxymidazolam formation using midazolam as substrate at 10 uM preincubated with enzyme and NADPH followed by substrate addition and measured after 10 mins by HPLC/MS-MS analysis relative to control", "type": "ADME", "settings": "probe midazolam (1'-hydroxymidazolam formation)", "summary_of_the_method": "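Compound at 100 µM was pre-incubated at 37 °C with human liver microsomes (0.5 mg/mL) in 0.1 M phosphate pH 7.4 with 5 mM MgCl₂ and 1 mM NADPH. The mix was then diluted 10-fold into 25 µM midazolam in the same buffer and incubated 10 min at 37 °C. Ice-cold acetonitrile stopped the reaction. 1′-Hydroxymidazolam was quantified by HPLC-MS/MS, with ketoconazole (1 µM) as reference inhibitor.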"}, "[3]": {"target": "Transient receptor potential cation channel subfamily A member 1 (Homo sapiens, UniProt O75762)", "sequence (O75762 whole entry)": "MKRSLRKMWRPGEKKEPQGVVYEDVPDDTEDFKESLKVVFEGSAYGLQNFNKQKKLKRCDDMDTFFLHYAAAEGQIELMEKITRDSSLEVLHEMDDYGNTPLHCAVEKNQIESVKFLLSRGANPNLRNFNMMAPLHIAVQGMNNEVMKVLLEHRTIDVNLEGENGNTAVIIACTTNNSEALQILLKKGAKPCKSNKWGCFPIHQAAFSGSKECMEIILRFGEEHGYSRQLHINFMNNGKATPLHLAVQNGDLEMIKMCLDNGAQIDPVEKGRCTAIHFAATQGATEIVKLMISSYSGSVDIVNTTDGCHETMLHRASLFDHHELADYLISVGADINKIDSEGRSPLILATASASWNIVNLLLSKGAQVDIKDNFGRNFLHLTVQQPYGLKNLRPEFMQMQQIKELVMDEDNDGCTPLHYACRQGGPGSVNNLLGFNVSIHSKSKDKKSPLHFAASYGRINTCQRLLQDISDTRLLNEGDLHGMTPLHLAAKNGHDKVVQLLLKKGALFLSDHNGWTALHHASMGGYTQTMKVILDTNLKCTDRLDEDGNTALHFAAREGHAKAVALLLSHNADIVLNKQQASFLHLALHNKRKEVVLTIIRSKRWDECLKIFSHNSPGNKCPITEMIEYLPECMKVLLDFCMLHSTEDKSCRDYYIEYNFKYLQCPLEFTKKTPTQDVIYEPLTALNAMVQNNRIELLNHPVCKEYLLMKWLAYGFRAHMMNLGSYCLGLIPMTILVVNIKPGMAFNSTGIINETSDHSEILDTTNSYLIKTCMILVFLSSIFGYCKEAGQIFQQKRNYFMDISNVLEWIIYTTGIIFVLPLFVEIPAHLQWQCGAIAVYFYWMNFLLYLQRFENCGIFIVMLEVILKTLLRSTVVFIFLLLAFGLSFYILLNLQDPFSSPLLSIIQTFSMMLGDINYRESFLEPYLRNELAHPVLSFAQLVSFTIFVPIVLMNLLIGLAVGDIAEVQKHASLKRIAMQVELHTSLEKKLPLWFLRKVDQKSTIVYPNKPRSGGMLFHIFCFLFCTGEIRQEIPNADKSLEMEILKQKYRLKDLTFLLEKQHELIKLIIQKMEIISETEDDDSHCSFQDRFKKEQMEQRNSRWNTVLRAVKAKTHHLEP", "assay": "Inhibition of human TRPA1 transfected in HEK293T cells assessed as reduction in AITC-induced calcium influx measured after 60 mins by Fluo-4 AM dye based fluorescence analysis", "type": "cell-based", "summary_of_the_method": "(§1)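 HEK293T cells were seeded at 5 × 10⁴ cells/well in DMEM with 10% FBS and transfected 4 h later. The vectors were pcDNA3.1 for TRPM8, TRPA1 and TRPV4, and pCI-neo for TRPV1. After 2 days, cells were dye-loaded for 60 min at 37 °C: Fluo-4 AM for TRPM8, TRPA1 and TRPV1, Fura-2 AM for TRPV4. Calcium was read on an FDSS reader. IC50 came from nonlinear regression, mean ± SEM (n = 3).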"}, "[4]": {"assay": "Half life in Sprague Dawley rat at 1 mg/kg, iv by LC-MS/MS analysis", "type": "ADME, organism-based", "settings": "in vivo", "summary_of_the_method": "(§2)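 Rats were given a single oral or intravenous dose. Blood was taken from the jugular vein at 2, 15 and 30 min and at 1, 2, 4 and 6 h. Plasma levels were measured by LC-MS/MS. Each parameter was calculated from the mean plasma concentration of three animals.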"}, "[5]": {"assay": "Total clearance in Sprague-Dawley rat at 1 mg/kg, iv measured upto 6 hrs by LC-MS/MS analysis", "type": "ADME, organism-based", "settings": "in vivo", "summary_of_the_method": "as §2"}, "[6]": {"target": "Transient receptor potential cation channel subfamily M member 8 (Rattus norvegicus, UniProt Q8R455)", "assay": "Antagonist activity at rat TRPM8 transfected in HEK293T cells assessed as reduction in menthol-induced calcium influx measured after 60 mins by Fluo-4 AM dye based fluorescence analysis", "type": "cell-based", "summary_of_the_method": "as §1"}, "[7]": {"assay": "Tmax in Sprague-Dawley rat at 3 mg/kg, po by LC-MS/MS analysis", "type": "ADME, organism-based", "settings": "in vivo, time <=6 hrs", "summary_of_the_method": "as §2"}, "[8]": {"assay": "AUC (0 to infinity) in Sprague-Dawley rat at 3 mg/kg, po by LC-MS/MS analysis", "type": "ADME, organism-based", "parameters": "time infinity, route oral, dose 3 mg/kg", "settings": "in vivo", "summary_of_the_method": "as §2"}, "[9]": {"target": "Transient receptor potential cation channel subfamily V member 1 (Homo sapiens, UniProt Q8NER1)", "sequence (Q8NER1 whole entry)": "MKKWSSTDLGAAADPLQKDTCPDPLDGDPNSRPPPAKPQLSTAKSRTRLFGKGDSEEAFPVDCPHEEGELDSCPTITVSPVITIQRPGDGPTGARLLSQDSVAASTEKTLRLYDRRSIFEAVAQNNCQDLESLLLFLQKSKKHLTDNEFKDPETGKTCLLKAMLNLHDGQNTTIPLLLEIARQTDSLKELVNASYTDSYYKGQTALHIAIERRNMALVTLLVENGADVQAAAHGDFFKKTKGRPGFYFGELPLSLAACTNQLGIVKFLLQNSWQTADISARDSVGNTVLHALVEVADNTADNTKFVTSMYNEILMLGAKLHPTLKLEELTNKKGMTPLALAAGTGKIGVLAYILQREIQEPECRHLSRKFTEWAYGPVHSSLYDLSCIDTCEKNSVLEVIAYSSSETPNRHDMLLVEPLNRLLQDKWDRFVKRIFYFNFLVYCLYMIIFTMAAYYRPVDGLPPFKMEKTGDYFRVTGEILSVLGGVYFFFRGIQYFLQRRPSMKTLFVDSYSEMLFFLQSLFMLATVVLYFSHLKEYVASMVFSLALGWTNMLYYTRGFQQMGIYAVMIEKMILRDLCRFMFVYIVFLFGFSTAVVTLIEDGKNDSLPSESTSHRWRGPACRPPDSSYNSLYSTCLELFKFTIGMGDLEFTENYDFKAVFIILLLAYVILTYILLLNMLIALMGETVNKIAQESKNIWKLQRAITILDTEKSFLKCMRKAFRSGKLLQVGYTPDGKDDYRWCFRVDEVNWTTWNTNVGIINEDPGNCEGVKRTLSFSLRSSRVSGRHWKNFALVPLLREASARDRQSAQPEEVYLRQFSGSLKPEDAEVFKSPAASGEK", "assay": "Inhibition of human TRPV1 transfected in HEK293T cells assessed as reduction in capsaicin-induced calcium influx measured after 60 mins by Fluo-4 AM dye based fluorescence analysis", "type": "cell-based", "summary_of_the_method": "as §1"}, "[10]": {"assay": "Cmax in Sprague-Dawley rat at 3 mg/kg, po measured upto 6 hrs by LC-MS/MS analysis", "type": "ADME, organism-based", "parameters": "route oral, dose 3 mg/kg, time <=6", "settings": "in vivo", "summary_of_the_method": "as §2"}, "[11]": {"assay": "Oral bioavailability in Sprague-Dawley rat at 3 mg/kg measured upto 6 hrs by LC-MS/MS analysis", "type": "ADME, organism-based", "settings": "in vivo", "summary_of_the_method": "as §2"}, "[12]": {"target": "Transient receptor potential cation channel subfamily V member 4 (Homo sapiens, UniProt Q9HBA0)", "sequence (Q9HBA0 whole entry)": "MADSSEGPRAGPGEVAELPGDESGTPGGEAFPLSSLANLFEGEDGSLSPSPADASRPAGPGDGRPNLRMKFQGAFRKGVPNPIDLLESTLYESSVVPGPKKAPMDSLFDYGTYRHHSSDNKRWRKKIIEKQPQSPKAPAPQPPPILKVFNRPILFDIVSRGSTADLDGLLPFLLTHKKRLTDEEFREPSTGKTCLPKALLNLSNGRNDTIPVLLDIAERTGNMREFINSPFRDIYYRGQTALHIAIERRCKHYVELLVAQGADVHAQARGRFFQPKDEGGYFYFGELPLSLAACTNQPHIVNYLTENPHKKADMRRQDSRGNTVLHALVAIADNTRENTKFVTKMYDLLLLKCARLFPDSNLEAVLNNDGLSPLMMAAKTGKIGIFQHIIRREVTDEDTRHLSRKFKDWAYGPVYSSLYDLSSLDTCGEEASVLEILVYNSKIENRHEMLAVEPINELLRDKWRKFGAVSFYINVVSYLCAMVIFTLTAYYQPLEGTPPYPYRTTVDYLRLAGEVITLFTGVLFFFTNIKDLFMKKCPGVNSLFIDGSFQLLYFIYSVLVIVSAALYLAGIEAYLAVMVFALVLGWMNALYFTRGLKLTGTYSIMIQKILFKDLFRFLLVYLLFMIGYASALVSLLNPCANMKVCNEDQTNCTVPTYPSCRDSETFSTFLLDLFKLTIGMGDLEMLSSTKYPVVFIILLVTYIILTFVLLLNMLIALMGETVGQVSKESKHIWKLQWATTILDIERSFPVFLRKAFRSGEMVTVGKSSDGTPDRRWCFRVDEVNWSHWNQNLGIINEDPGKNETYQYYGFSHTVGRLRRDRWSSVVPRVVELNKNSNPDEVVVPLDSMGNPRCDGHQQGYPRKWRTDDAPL", "assay": "Inhibition of human TRPV4 transfected in HEK293T cells assessed as reduction in RN1747-induced calcium influx measured after 60 mins by Fura-2 AM dye based fluorescence analysis", "type": "cell-based", "summary_of_the_method": "as §1"}, "[13]": {"assay": "Volume of distribution at steady state in Sprague-Dawley rat at 1 mg/kg, iv measured upto 6 hrs by LC-MS/MS analysis", "type": "ADME, organism-based", "settings": "in vivo, read-out: Vdss", "summary_of_the_method": "as §2"}, "[14]": {"assay": "AUC (0 to infinity) in Sprague-Dawley rat at 1 mg/kg, iv by LC-MS/MS analysis", "type": "ADME, organism-based", "parameters": "time infinity, route intravenous, dose 1 mg/kg", "settings": "in vivo", "summary_of_the_method": "as §2"}, "Rattus norvegicus [15]": {"system": "Rattus norvegicus", "assay": "Inhibition of overactive bladder activity in Sprague-Dawley rat assessed as inhibition of cold-induced voiding behaviour by measuring mean voided volume at 10 mg/kg, po administered 1 hr prior to cold exposure and measured at 2 mins interval for 4 hrs (reference value: 0.57 +/- 0.05 ml)", "type": "functional", "settings": "time 5 hrs"}, "[16]": {"assay": "In vivo antagonist activity at TRPM8 in Sprague-Dawley rat assessed as inhibition of icilin-induced wet dog shakes at 10 mg/kg, po administered 1 hr prior to icilin administration and measured after 5 mins for 5 mins", "type": "functional", "settings": "1.167 h, time 70 min", "summary_of_the_method": "(§3)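 Female rats received vehicle or compound orally. After 1 or 4 h, icilin (1 mg/mL in PEG 400) was given intraperitoneally. Wet-dog shakes were counted for 5 min, starting 5 min after icilin. Results are percent inhibition versus vehicle-treated counts, mean ± SEM (n = 5).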"}, "[17]": {"assay": "Ratio of drug level in rat brain to plasma measured after 4 hrs", "type": "ADME, cell-free", "settings": "read-out: BPR"}, "[18]": {"assay": "Drug uptake in rat brain measured after 4 hrs", "type": "ADME, tissue-based", "settings": "read-out: Drug uptake"}, "[19]": {"assay": "In vivo antagonist activity at TRPM8 in Sprague-Dawley rat assessed as inhibition of icilin-induced wet dog shakes at 10 mg/kg, po administered 4 hrs prior to icilin administration and measured after 5 mins for 5 mins", "type": "functional", "settings": "4.167 h, time 250 min", "summary_of_the_method": "as §3"}, "Rattus norvegicus [20]": {"system": "Rattus norvegicus", "assay": "Inhibition of overactive bladder activity in Sprague-Dawley rat assessed as inhibition of cold-induced voiding behaviour by measuring total voided volume at 10 mg/kg, po administered 1 hr prior to cold exposure and measured at 2 mins interval for 4 hrs (reference value: 5.57 +/-0.27 ml)", "type": "functional", "settings": "time 5 hrs"}, "Rattus norvegicus [21]": {"system": "Rattus norvegicus", "assay": "Inhibition of overactive bladder activity in Sprague-Dawley rat assessed as inhibition of cold-induced voiding behaviour by measuring reduction in voiding frequency at 10 mg/kg, po administered 1 hr prior to cold exposure and measured at 2 mins interval for 4 hrs", "type": "functional, organism-based", "settings": "time 5.0 hrs"}, "[22]": {"assay": "Plasma concentration in rat measured after 4 hrs", "type": "ADME, cell-free"}, "[23]": {"target": "Transient receptor potential cation channel subfamily M member 8 (Homo sapiens, UniProt Q7Z2W7)", "sequence (Q7Z2W7 whole entry)": "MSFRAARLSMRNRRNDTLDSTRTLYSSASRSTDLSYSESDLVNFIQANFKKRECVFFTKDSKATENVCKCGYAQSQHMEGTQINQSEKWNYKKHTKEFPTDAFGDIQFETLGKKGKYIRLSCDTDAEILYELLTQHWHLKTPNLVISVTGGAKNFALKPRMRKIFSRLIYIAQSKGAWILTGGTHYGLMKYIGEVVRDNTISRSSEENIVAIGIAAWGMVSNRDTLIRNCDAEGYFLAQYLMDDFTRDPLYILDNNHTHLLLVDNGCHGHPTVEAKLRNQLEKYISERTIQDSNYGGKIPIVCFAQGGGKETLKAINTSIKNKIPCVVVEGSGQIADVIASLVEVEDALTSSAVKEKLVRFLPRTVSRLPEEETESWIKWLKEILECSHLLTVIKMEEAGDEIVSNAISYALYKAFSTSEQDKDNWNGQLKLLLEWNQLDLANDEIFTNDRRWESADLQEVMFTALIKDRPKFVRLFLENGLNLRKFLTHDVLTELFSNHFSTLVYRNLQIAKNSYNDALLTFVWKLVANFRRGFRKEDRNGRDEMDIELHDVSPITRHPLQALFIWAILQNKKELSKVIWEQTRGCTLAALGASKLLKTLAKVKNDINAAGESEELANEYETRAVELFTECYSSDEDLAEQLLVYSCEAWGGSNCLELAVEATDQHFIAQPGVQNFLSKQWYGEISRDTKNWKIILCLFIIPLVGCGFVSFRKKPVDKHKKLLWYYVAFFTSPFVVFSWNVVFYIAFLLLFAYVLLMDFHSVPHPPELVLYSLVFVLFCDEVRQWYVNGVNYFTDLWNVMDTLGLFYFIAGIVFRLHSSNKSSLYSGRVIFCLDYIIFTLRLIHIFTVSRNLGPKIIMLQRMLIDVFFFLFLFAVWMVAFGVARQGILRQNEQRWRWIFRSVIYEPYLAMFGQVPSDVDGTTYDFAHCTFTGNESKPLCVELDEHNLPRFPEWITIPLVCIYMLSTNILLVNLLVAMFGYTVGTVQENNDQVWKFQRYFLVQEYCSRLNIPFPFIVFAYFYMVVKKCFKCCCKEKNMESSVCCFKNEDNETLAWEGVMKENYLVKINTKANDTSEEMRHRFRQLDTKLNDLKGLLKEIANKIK", "assay": "Antagonist activity at human TRPM8 transfected in HEK293T cells assessed as reduction in menthol-induced calcium influx measured after 60 mins by Fluo-4 AM dye based fluorescence analysis", "type": "cell-based"}}, "note": "The source made the active and inactive calls. The rule behind the calls is not given here.", "data": [{"smiles": "C[C@H](c1cc(F)cc(F)c1)N(C(=O)c1ccccc1O)[C@@H](C(N)=O)c1ccccc1", "values": [{"measurement": "EC50", "setting": "[1]", "value": 12, "unit": "µM"}]}, {"smiles": "NC(=O)[C@@H](c1ccccc1)N(C(=O)c1cccnc1)[C@@H]1CCc2c(F)cc(Cl)cc21", "values": [{"measurement": "Activity", "setting": "[2]", "value": "Non-Toxic"}, {"measurement": "EC50", "setting": "[1]", "value": 131, "unit": "µM"}, {"measurement": "inhibition at 10 min, 10 µM", "setting": "CYP3A4", "value": 65, "unit": "%"}]}, {"smiles": "NC(=O)[C@@H](c1ccccc1)N(C(=O)c1cccnc1N)[C@@H]1CCc2c(F)cc(Cl)cc21", "values": [{"measurement": "inhibition at 10 min, 10 µM", "setting": "CYP3A4", "value": 18, "unit": "%"}]}, {"smiles": "Cc1ncccc1C(=O)N([C@@H]1CCc2c(F)cc(Cl)cc21)[C@@H](C(N)=O)c1ccccc1", "values": [{"measurement": "IC50", "setting": "[3]", "value": "> 30", "unit": "µM"}, {"measurement": "half-life", "setting": "[4]", "value": 64, "unit": "min"}, {"measurement": "clearance", "setting": "[5]", "value": 25, "unit": "mL/min/kg"}, {"measurement": "IC50", "setting": "[6]", "value": 0.08, "unit": "µM"}, {"measurement": "Tmax", "setting": "[7]", "value": 40, "unit": "min"}, {"measurement": "AUC(0-inf)", "setting": "[8]", "value": 1110, "unit": "ng·h/mL"}, {"measurement": "IC50", "setting": "[9]", "value": "> 30", "unit": "µM"}, {"measurement": "Activity", "setting": "[2]", "value": "Non-Toxic"}, {"measurement": "Cmax", "setting": "[10]", "value": 466, "unit": "ng/mL"}, {"measurement": "bioavailability", "setting": "[11]", "value": 55, "unit": "%"}, {"measurement": "IC50", "setting": "[12]", "value": "> 30", "unit": "µM"}, {"measurement": "inhibition at 10 min, 10 µM", "setting": "CYP3A4", "value": 17, "unit": "%"}, {"measurement": "Vd", "setting": "[13]", "value": 1.89, "unit": "L/kg"}, {"measurement": "AUC(0-inf)", "setting": "[14]", "value": 674, "unit": "ng·h/mL"}]}, {"smiles": "NC(=O)[C@@H](c1ccccc1)N(C(=O)c1cccnc1)[C@@H]1CCc2c(F)cc(F)cc21", "values": [{"measurement": "EC50", "setting": "[1]", "value": 47, "unit": "µM"}]}, {"smiles": "C[C@H](c1cc(F)cc(F)c1)N(C(=O)c1ccccc1)[C@@H](C(N)=O)c1ccccc1", "values": [{"measurement": "Activity", "setting": "Rattus norvegicus [15]", "value": 0.75, "unit": "mL"}, {"measurement": "inhibition in vivo at 10 mg/kg", "setting": "[16]", "value": 100, "unit": "%"}, {"measurement": "Kp at 4 h", "setting": "[17]", "value": 1.66}, {"measurement": "concentration at 4 h", "setting": "[18]", "value": 171, "unit": "µM"}, {"measurement": "inhibition in vivo at 10 mg/kg", "setting": "[19]", "value": 97, "unit": "%"}, {"measurement": "EC50", "setting": "[1]", "value": 10.3, "unit": "µM"}, {"measurement": "Activity", "setting": "Rattus norvegicus [20]", "value": 5.81, "unit": "mL"}, {"measurement": "inhibition", "setting": "Rattus norvegicus [21]", "value": "Active"}, {"measurement": "concentration at 4 h", "setting": "[22]", "value": 103, "unit": "µM"}, {"measurement": "inhibition at 10 min, 10 µM", "setting": "CYP3A4", "value": 27, "unit": "%"}]}, {"smiles": "NC(=O)[C@@H](c1ccccc1)N(C(=O)c1ccccc1)[C@@H]1CCc2ncccc21", "values": [{"measurement": "IC50", "setting": "[23]", "value": 19.5, "unit": "µM"}]}, {"smiles": "COc1ncccc1C(=O)N([C@@H]1CCc2c(F)cc(Cl)cc21)[C@@H](C(N)=O)c1ccccc1", "values": [{"measurement": "inhibition at 10 min, 10 µM", "setting": "CYP3A4", "value": 22, "unit": "%"}]}]}
